Kir21 block = inhibitors of mouse Kir2.1 inward-rectifier potassium channel; HEK293-Kir2.1, FluxOR thallium flux fluorescence; active compounds read low; B-score at 10 µM; 310,000 tested, 0.85% active;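 active = fluorescence ratio B-score at or below minus 3 SD of library scores, with starting-brightness B-score within 2 SD, cut at about -4.2 in these data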;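 note: channel flux triggered by added potassium and thallium sulfate stimulus; B-score of peak minus minimum fluorescence over baseline after thallium stimulus; more negative B-score means stronger Kir2.1 block with less thallium influx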
TRPC6 act = mouse TRPC6 channel activators, primary screen, cell-based, HEK293, membrane potential dye | HEK293-TRPC6 membrane potential dye fluorescence; active compounds read high | B-score at 10 µM | 310,000 tested, 0.13% active;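 active = B-score of the integrated fluorescence ratio above library mean plus 3 SD, and starting fluorescence ratio within library mean plus 5 SD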;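 note: higher score means more depolarization so channel activation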
TRPC4 PAM = positive allosteric modulators of TRPC4, primary screen, cell-based, mouse TRPC4beta, HEK293 mu-opioid, Fluo-4 calcium; B-score at 10 µM; 310,000 tested, 0.42% active; DAMGO EC20, Fluo-4 Ca2+ flux; active compounds read high; Short transient receptor potential channel 4 (Mus musculus), Q9QUQ5; AID 2227, 2009;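 active = B-score of calcium response area above 5 SD of library B-scores, with initial fluorescence ratio within 5 SD of library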;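 note: B-score of integrated fluorescence ratio over time as area under calcium response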
Target sequence (Q9QUQ5 whole entry, looked up): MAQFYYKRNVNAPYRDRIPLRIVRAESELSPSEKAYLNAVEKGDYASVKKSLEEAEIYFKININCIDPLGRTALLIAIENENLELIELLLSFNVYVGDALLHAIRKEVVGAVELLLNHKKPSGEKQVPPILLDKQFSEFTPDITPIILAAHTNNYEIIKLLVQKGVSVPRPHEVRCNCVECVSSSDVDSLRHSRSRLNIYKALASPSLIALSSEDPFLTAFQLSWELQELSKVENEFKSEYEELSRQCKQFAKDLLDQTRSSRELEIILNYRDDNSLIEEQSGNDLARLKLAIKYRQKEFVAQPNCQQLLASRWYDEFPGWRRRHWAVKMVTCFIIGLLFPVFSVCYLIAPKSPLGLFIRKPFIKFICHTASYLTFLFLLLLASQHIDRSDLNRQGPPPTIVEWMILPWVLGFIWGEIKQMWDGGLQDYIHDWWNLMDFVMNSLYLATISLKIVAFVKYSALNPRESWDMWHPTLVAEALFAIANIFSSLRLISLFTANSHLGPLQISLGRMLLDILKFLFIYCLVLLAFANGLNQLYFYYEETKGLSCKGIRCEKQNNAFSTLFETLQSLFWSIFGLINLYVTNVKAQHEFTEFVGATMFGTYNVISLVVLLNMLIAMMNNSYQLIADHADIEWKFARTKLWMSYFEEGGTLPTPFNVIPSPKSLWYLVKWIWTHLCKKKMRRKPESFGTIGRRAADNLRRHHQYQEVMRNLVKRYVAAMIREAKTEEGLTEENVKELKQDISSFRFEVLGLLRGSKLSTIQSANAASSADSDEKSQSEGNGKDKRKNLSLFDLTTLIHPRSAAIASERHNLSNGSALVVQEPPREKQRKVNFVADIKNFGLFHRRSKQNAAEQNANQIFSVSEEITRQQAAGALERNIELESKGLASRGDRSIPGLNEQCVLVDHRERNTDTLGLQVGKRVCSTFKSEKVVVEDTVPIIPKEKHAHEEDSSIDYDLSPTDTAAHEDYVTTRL
TRPC4 agonist = activators of mouse TRPC4 channel, primary screen, Fluo4 calcium, HEK293 TRPC4beta/mu-opioid cells. B-score at 10 µM. Short transient receptor potential channel 4 (Mus musculus), Q9QUQ5. Fluo4 calcium fluorescence; active compounds read high. 310,000 tested, 0.49% active;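 active = B-score above 5 SD of library B-scores, and initial fluorescence ratio not above library mean plus 5 SD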;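 note: positive B-score marks a calcium rise read as TRPC4 activation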
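Material: TRPC4beta and mu-opioid receptor HEK293 stable cells | Incubation: 45 min room-temperature Fluo4 loading, 110 s read | Detection: Kinetic Fluo4 calcium fluorescence | Measure: Integrated baseline-normalised fluorescence ratio, converted to per-well B score | Benchmarks: Low control buffer alone, high control maximal DAMGO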
TRPC4 inh = inhibitors of mouse TRPC4 channel, primary screen, Fluo4 calcium, HEK293 TRPC4beta/mu-opioid cells. DAMGO-evoked Fluo4 calcium flux; active compounds read low. 300,000 tested, 0.39% active. B-score at 10 µM. Short transient receptor potential channel 4 (Mus musculus), Q9QUQ5;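 active = B-score over 3 SD under the library average, no early fluorescence shift, positive overall ratio signal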
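Assay system: HEK293 cells with stable TRPC4beta plus mu-opioid receptor expression. Dosing: single dose. Measured by: Fluo4 Ca2+ flux fluorescence. Also added: DAMGO in two steps, submaximal then maximal. Read-out: B score from integrated Fluo4 fluorescence ratio.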
TRPC6 inh = mouse TRPC6 channel inhibitors, primary screen, cell-based, HEK293, membrane potential dye; ACh-evoked depolarization; active compounds read low; B-score at 10 µM; 310,000 tested, 1.1% active; AID 2553, 2010;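 active = B-score under library mean minus 3 SD, initial fluorescence not abnormally high, positive integrated signal ratio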;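 note: B-score derived from integrated fluorescence ratio over the kinetic read; more negative B-score means stronger inhibition of depolarization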
* = called active by the depositor; i = inactive. Compounds with a hit are over-represented: about 2.9% of the library has one in this group of screens.

SMILES | Kir21 block | TRPC6 act | TRPC4 PAM | TRPC4 agonist | TRPC4 inh | TRPC6 inh
CC1CCN(CCCCOc2ccccc2-c2ccccc2)CC1 | -9.7* | i | i | i | i | i
COC(=O)C1=C(C)N(Cc2ccccc2)C(=NCCCCO)N[C@H]1CCc1ccccc1 | -5.1* | i | i | i | i | i
CCCCNS(=O)(=O)c1ccc2nc(-c3cccnc3)cc(C(=O)NCCCN(CC)CC)c2c1 | 0.32 | i | i | i | i | i
Cc1ccc(NC(=O)CSc2nc3sc(C)cc3c(=O)n2C)cc1 | 0.51 | i | i | i | i | i
COC(=O)C1=C(C)N(Cc2ccccc2)C(=NCc2ccccc2)N[C@H]1c1cccc(F)c1 | -8.8* | i | i | i | i | i
Cc1nc(S/C(=C/c2ccc(-c3cc(Cl)ccc3C)o2)C(=O)O)n[nH]1 | -1 | i | i | i | -6* | i
COc1ccc2c(c1OC)C(=O)N(c1cccc(NC(C)=O)c1)C2 | 0.65 | i | i | i | i | i
CCC(CC)c1nc(C#N)c(NC(C)c2ccccc2)o1 (stereo not given) | -6.1* | i | i | i | i | i
Nc1nc(NCCCN2CCOCC2)nc(Nc2ccccc2F)c1[N+](=O)[O-] | -2.3 | i | i | i | i | i
Cc1c(C(=O)N(Cc2cccs2)C2CCS(=O)(=O)C2)oc2ccccc12 (stereo not given) | -0.03 | i | i | 67* | i | i
COc1cc(C2(c3ccc(O)c(OC)c3)C(=O)Nc3c(C)cc(Br)cc32)ccc1O | -2.4 | i | 27* | i | i | i
Cc1cccc(/C=N/NC(=O)c2cc(Br)ccc2O)n1 | 1.4 | i | 65* | i | i | i
CN(CC(=O)Nc1cccc(F)c1)C(=O)CCCNC(=O)c1ccc(Cl)cc1 | -0.16 | i | i | i | i | i
Cc1ccc(C)c(NC(=O)CN(C)C(=O)COc2cccc3c2OC(C)(C)C3)c1 | -1.1 | i | i | i | i | i
C=CCN(c1nc(C)cc(OC)n1)S(=O)(=O)c1ccccc1 | -7.9* | i | i | i | i | i
COC(=O)c1cccc(Oc2nc3c(c(=O)n(C)c(=O)n3C)n2Cc2ccc(C)cc2)c1 | -0.01 | i | i | i | -6* | i
Cc1ccc(-c2cn(-c3ccc(SC(F)F)cc3)c3[n+]2CCC3)cc1 | -0.49 | i | i | i | i | i
OC1CCN(Cc2cccc3ccccc23)CC1 | -2.7 | i | i | i | i | i
Cc1ccc(SC(=O)c2c(C)noc2-c2cc(C)on2)cc1 | 0 | i | i | i | i | i
COc1ccc(CN2CCN(CC(O)Cn3c4ccccc4c4ccccc43)CC2)cc1 (stereo not given) | -4.4* | i | i | 79* | i | i
Cc1cc(C)c(C(=O)C(C)OC(=O)Cn2cnc3c2c(=O)n(C)c(=O)n3C)cc1C (stereo not given) | -0.6 | i | i | i | i | i
Cc1ccc(CNC(=O)COc2ccc(C(=O)c3ccc(F)cc3)cc2)cc1 | 1 | i | i | i | i | i
Cc1ccc(CNC(=O)c2sc3nc4c(c(C(F)(F)F)c3c2N)CCC4)cc1 | 0.14 | i | i | i | i | i
Cc1ccc(S(=O)(=O)C2CS(=O)(=O)CC2O)cc1 (stereo not given) | -0.87 | i | i | i | i | i
Cc1[nH][nH]c(=O)c1C=NCc1cccc(C(F)(F)F)c1 | 0.01 | i | i | i | i | i
SMILES | Kir21 block | TRPC6 act | TRPC4 PAM | TRPC4 agonist | TRPC4 inh | TRPC6 inh
CCCC1(c2ccccc2)NC(=O)N(CC(=O)c2[nH]c(C)c(C(=O)OCC)c2C)C1=O (stereo not given) | -1.3 | i | 15* | i | i | i
Cc1ccc(C)c2[nH]c(=O)c(CN(CC3CCCO3)C(=S)NCc3ccco3)cc12 (stereo not given) | -0.41 | i | i | i | -6* | i
O=C(O)/C=C/c1cn(-c2ccccc2)nc1-c1ccc2c(c1)OCCO2 | 0.04 | i | i | i | i | i
Cc1ccc(N=Nc2c(N)[nH]n3c(=O)cc(C)nc23)cc1 | 1.1 | i | i | i | i | i
N=C1c2ccccc2CN1NC(=O)c1cccc(S(=O)(=O)N2CCCCC2)c1 | 0.01 | i | i | 49* | i | i
Cc1ccc(-c2nc3c(Cl)cc(Cl)cc3c(=O)n2O)cc1 | 0.36 | i | i | 112* | i | i
OCCNc1nc(Nc2ccccc2)nc(Nc2ccccc2)n1 | 2.2 | i | i | i | i | i
CC(NCC(O)COCCC12CC3CC(CC(C3)C1)C2)c1ccccc1 (stereo not given) | -12* | i | i | 83* | i | i
COc1ccc2nc(C)cc(Nc3ccc(N4CCOCC4)cc3)c2c1 | 0.1 | i | i | i | i | i
Cn1c(N)c(C(=O)COC(=O)c2ncc(Cl)c(Cl)c2Cl)c(=O)n(C)c1=O | 1.7 | i | i | i | i | i
Nc1cc(C(F)(F)F)ccc1Nc1ccccc1 | 1.6 | i | i | i | -6* | i
CCCCOC(=S)NC(=O)c1sc2ccccc2c1Cl | 0.56 | i | i | i | i | i
Cc1nc2ccccc2n1Cc1ccc(Br)cc1 | 0.43 | i | i | i | -6* | i
Cc1cccn2c(=O)c3cc(C(=O)NCCc4ccccc4)c(=N)n(Cc4ccco4)c3nc12 | 1.3 | i | i | i | i | i
O=C(CC12CC3CC(CC(C3)C1)C2)Nc1nncs1 | 0.77 | i | i | i | i | i
OCCN1CCN(C2CCC(c3ccc(F)cc3)c3ccc(F)cc32)CC1 (stereo not given) | -1.5 | i | 13* | i | i | i
Cc1cc(O)c(C(C)C)cc1NS(=O)(=O)c1ccccc1 | -6.8* | i | i | i | i | i
Cc1cc(=O)n(Cc2ccccc2)c2ccccc12 | -0.47 | i | i | i | i | i
CCN(CC(=O)Nc1c(F)cccc1F)C(=O)c1n[nH]c2ccccc12 | 3.6 | i | i | i | i | i
